{"source": "ChEMBL document CHEMBL4145521", "about": "“Regioselective synthesis of 3,4-diaryl-5-unsubstituted isoxazoles, analogues of natural cytostatic combretastatin A4” (Eur J Med Chem, 2018)", "type_in_all_cases": "functional", "key": {"MOLT-4": {"test_system": "MOLT-4", "assay": "Cytotoxicity against human MOLT4 cells assessed as cell growth at 1 uM incubated for 48 hrs by sulforhodamine B assay relative to control", "conditions": "MOLT-4, 48 h, read-out: Activity"}, "NCI/ADR-RES [1]": {"test_system": "NCI/ADR-RES", "assay": "Cytotoxicity against human NCI/ADR-RES cells assessed as cell growth at 10 uM incubated for 48 hrs by sulforhodamine B assay relative to control", "conditions": "read-out: Activity"}, "CAKI-1": {"test_system": "CAKI-1", "assay": "Cytotoxicity against human Caki1 cells assessed as cell growth at 0.1 uM incubated for 48 hrs by sulforhodamine B assay relative to control", "conditions": "CAKI-1, 48 h, read-out: Activity"}, "Hs-578T": {"test_system": "Hs-578T", "assay": "Cytotoxicity against human Hs 578T cells assessed as cell growth at 0.01 uM incubated for 48 hrs by sulforhodamine B assay relative to control", "conditions": "read-out: Activity"}, "A549 [2]": {"test_system": "A549", "assay": "Cytotoxicity against human A549/ATCC cells assessed as cell growth at 100 uM incubated for 48 hrs by sulforhodamine B assay relative to control", "conditions": "A549, 48 h, read-out: Activity"}, "TK-10": {"test_system": "TK-10", "assay": "Cytotoxicity against human TK10 cells assessed as cell growth at 0.1 uM incubated for 48 hrs by sulforhodamine B assay relative to control", "conditions": "TK-10, 48 h, read-out: Activity"}, "786-0": {"test_system": "786-0", "assay": "Cytotoxicity against human 786-0 cells assessed as cell growth at 0.1 uM incubated for 48 hrs by sulforhodamine B assay relative to control", "conditions": "786-0, 48 h, read-out: Activity"}, "COLO 205": {"test_system": "COLO 205", "assay": "Cytotoxicity against human COLO205 cells assessed as cell growth at 100 uM incubated for 48 hrs by sulforhodamine B assay relative to control", "conditions": "COLO 205, 48 h, read-out: Activity"}, "SK-MEL-28": {"test_system": "SK-MEL-28", "assay": "Cytotoxicity against human SK-MEL-28 cells assessed as cell growth at 0.1 uM incubated for 48 hrs by sulforhodamine B assay relative to control", "conditions": "SK-MEL-28, 48 h, read-out: Activity"}, "OVCAR-8": {"test_system": "OVCAR-8", "assay": "Cytotoxicity against human OVCAR8 cells assessed as cell growth at 0.1 uM incubated for 48 hrs by sulforhodamine B assay relative to control", "conditions": "OVCAR-8, 48 h, read-out: Activity"}, "IGROV-1": {"test_system": "IGROV-1", "assay": "Cytotoxicity against human IGROV1 cells assessed as cell growth at 10 uM incubated for 48 hrs by sulforhodamine B assay relative to control", "conditions": "IGROV-1, 48 h, read-out: Activity"}, "NCI/ADR-RES [3]": {"test_system": "NCI/ADR-RES", "assay": "Cytotoxicity against human NCI/ADR-RES cells incubated for 48 hrs by sulforhodamine B assay"}, "RPMI-8226": {"test_system": "RPMI-8226", "assay": "Cytotoxicity against human RPMI8226 cells assessed as cell growth at 0.01 uM incubated for 48 hrs by sulforhodamine B assay relative to control", "conditions": "RPMI-8226, 48 h, read-out: Activity"}, "A549 [4]": {"test_system": "A549", "assay": "Cytotoxicity against human A549/ATCC cells assessed as cell growth at 10 uM incubated for 48 hrs by sulforhodamine B assay relative to control", "conditions": "A549, 48 h, read-out: Activity"}, "MDA-MB-231": {"test_system": "MDA-MB-231", "assay": "Cytotoxicity against human MDA-MB-231 cells assessed as cell growth at 10 uM incubated for 48 hrs by sulforhodamine B assay relative to control", "conditions": "MDA-MB-231, 48 h, read-out: Activity"}, "SF-295": {"test_system": "SF-295", "assay": "Cytotoxicity against human SF295 cells assessed as cell growth at 0.1 uM incubated for 48 hrs by sulforhodamine B assay relative to control", "conditions": "SF-295, 48 h, read-out: Activity"}, "SNB-19": {"test_system": "SNB-19", "assay": "Cytotoxicity against human SNB19 cells assessed as cell growth at 0.1 uM incubated for 48 hrs by sulforhodamine B assay relative to control", "conditions": "SNB-19, 48 h, read-out: Activity"}, "SK-OV-3": {"test_system": "SK-OV-3", "assay": "Cytotoxicity against human SKOV3 cells assessed as cell growth at 0.1 uM incubated for 48 hrs by sulforhodamine B assay relative to control", "conditions": "SK-OV-3, 48 h, read-out: Activity"}, "CCRF-CEM [5]": {"test_system": "CCRF-CEM", "assay": "Cytotoxicity against human CCRF-CEM cells assessed as cell growth at 0.01 uM incubated for 48 hrs by sulforhodamine B assay relative to control", "conditions": "read-out: Activity"}, "SNB-75 [6]": {"test_system": "SNB-75", "assay": "Cytotoxicity against human SNB75 cells assessed as cell growth at 100 uM incubated for 48 hrs by sulforhodamine B assay relative to control", "conditions": "SNB-75, 48 h, read-out: Activity"}, "SF-268": {"test_system": "SF-268", "assay": "Cytotoxicity against human SF268 cells assessed as cell growth at 10 uM incubated for 48 hrs by sulforhodamine B assay relative to control", "conditions": "SF-268, 48 h, read-out: Activity"}, "SR": {"test_system": "SR", "assay": "Cytotoxicity against human SR cells assessed as cell growth at 10 uM incubated for 48 hrs by sulforhodamine B assay relative to control", "conditions": "read-out: Activity"}, "MDA-MB-435": {"test_system": "MDA-MB-435", "assay": "Cytotoxicity against human MDA-MB-435 cells assessed as cell growth at 1 uM incubated for 48 hrs by sulforhodamine B assay relative to control", "conditions": "MDA-MB-435, 48 h, read-out: Activity"}, "CCRF-CEM [7]": {"test_system": "CCRF-CEM", "assay": "Cytotoxicity against human CCRF-CEM cells assessed as cell growth at 100 uM incubated for 48 hrs by sulforhodamine B assay relative to control", "conditions": "read-out: Activity"}, "M14": {"test_system": "M14", "assay": "Cytotoxicity against human M14 cells assessed as cell growth at 10 uM incubated for 48 hrs by sulforhodamine B assay relative to control", "conditions": "M14, 48 h, read-out: Activity"}, "SNB-75 [8]": {"test_system": "SNB-75", "assay": "Cytotoxicity against human SNB75 cells assessed as cell growth at 0.1 uM incubated for 48 hrs by sulforhodamine B assay relative to control", "conditions": "SNB-75, 48 h, read-out: Activity"}, "SW-620": {"test_system": "SW-620", "assay": "Cytotoxicity against human SW620 cells assessed as cell growth at 100 uM incubated for 48 hrs by sulforhodamine B assay relative to control", "conditions": "SW-620, 48 h, read-out: Activity"}, "NCI-H460": {"test_system": "NCI-H460", "assay": "Cytotoxicity against human NCI-H460 cells assessed as cell growth at 10 uM incubated for 48 hrs by sulforhodamine B assay relative to control", "conditions": "NCI-H460, 48 h, read-out: Activity"}, "CCRF-CEM [9]": {"test_system": "CCRF-CEM", "assay": "Cytotoxicity against human CCRF-CEM cells incubated for 48 hrs by sulforhodamine B assay"}, "Paracentrotus lividus": {"test_system": "Paracentrotus lividus", "assay": "Antimitotic activity against Paracentrotus lividus embryo assessed as cleavage arrest measured at 5.5 hrs post fertilization by light microscopy", "in_short": "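Sea urchin eggs were fertilized with diluted sperm and cultured at room temperature in filtered seawater with paddle agitation (60 rpm), at up to 2000 embryos/mL. The effective threshold concentration causing cleavage alteration, death before hatching or full mitotic arrest was scored in duplicate.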"}, "HOP-62 [10]": {"test_system": "HOP-62", "assay": "Cytotoxicity against human HOP62 cells incubated for 48 hrs by sulforhodamine B assay", "conditions": "HOP-62, 48 h"}, "HOP-62 [11]": {"test_system": "HOP-62", "assay": "Cytotoxicity against human HOP62 cells assessed as cell growth at 0.01 uM incubated for 48 hrs by sulforhodamine B assay relative to control", "conditions": "HOP-62, 48 h, read-out: Activity"}}, "data": [{"smiles": "COc1ccc(-c2nocc2-c2cc(OC)c(OC)c(OC)c2)cc1", "values": [{"measurement": "growth at 1 µM", "setting": "MOLT-4", "result": 44, "unit": "%"}, {"measurement": "growth at 10 µM", "setting": "NCI/ADR-RES [1]", "result": 9, "unit": "%"}, {"measurement": "growth at 0.1 µM", "setting": "CAKI-1", "result": 62, "unit": "%"}, {"measurement": "growth at 0.01 µM", "setting": "Hs-578T", "result": 92, "unit": "%"}, {"measurement": "growth at 100 µM", "setting": "A549 [2]", "result": 6, "unit": "%"}, {"measurement": "growth at 0.1 µM", "setting": "TK-10", "result": 46, "unit": "%"}, {"measurement": "growth at 0.1 µM", "setting": "786-0", "result": 54, "unit": "%"}, {"measurement": "growth at 100 µM", "setting": "COLO 205", "result": -40, "unit": "%"}, {"measurement": "growth at 0.1 µM", "setting": "SK-MEL-28", "result": 61, "unit": "%"}, {"measurement": "growth at 0.1 µM", "setting": "OVCAR-8", "result": 74, "unit": "%"}, {"measurement": "growth at 10 µM", "setting": "IGROV-1", "result": 25, "unit": "%"}, {"measurement": "GI50", "setting": "NCI/ADR-RES [3]; read-out: GI50", "result": 0.0538, "unit": "µM"}, {"measurement": "LC50", "setting": "NCI/ADR-RES [3]; read-out: LC50", "result": "> 100", "unit": "µM"}, {"measurement": "TGI", "setting": "NCI/ADR-RES [3]; read-out: TGI", "result": 37.2, "unit": "µM"}, {"measurement": "GI50", "setting": "NCI/ADR-RES [3]; read-out: pGI50 (converted)", "result": 0.0537, "unit": "µM"}, {"measurement": "LC50", "setting": "NCI/ADR-RES [3]; read-out: pLC50 (converted)", "result": "> 100", "unit": "µM"}, {"measurement": "TGI", "setting": "NCI/ADR-RES [3]; read-out: pTGI (converted)", "result": 37.2, "unit": "µM"}, {"measurement": "growth at 0.01 µM", "setting": "RPMI-8226", "result": 100, "unit": "%"}, {"measurement": "growth at 10 µM", "setting": "A549 [4]", "result": 29, "unit": "%"}, {"measurement": "growth at 10 µM", "setting": "MDA-MB-231", "result": 17, "unit": "%"}, {"measurement": "growth at 0.1 µM", "setting": "SF-295", "result": 36, "unit": "%"}, {"measurement": "growth at 0.1 µM", "setting": "SNB-19", "result": 69, "unit": "%"}, {"measurement": "growth at 0.1 µM", "setting": "SK-OV-3", "result": 60, "unit": "%"}, {"measurement": "growth at 0.01 µM", "setting": "CCRF-CEM [5]", "result": 111, "unit": "%"}, {"measurement": "growth at 100 µM", "setting": "SNB-75 [6]", "result": 9, "unit": "%"}, {"measurement": "growth at 10 µM", "setting": "SF-268", "result": 27, "unit": "%"}, {"measurement": "growth at 10 µM", "setting": "SR", "result": 22, "unit": "%"}, {"measurement": "growth at 1 µM", "setting": "MDA-MB-435", "result": -25, "unit": "%"}, {"measurement": "growth at 100 µM", "setting": "CCRF-CEM [7]", "result": 4, "unit": "%"}, {"measurement": "growth at 10 µM", "setting": "M14", "result": 13, "unit": "%"}, {"measurement": "growth at 0.1 µM", "setting": "SNB-75 [8]", "result": 47, "unit": "%"}, {"measurement": "growth at 100 µM", "setting": "SW-620", "result": 7, "unit": "%"}, {"measurement": "growth at 10 µM", "setting": "NCI-H460", "result": 4, "unit": "%"}, {"measurement": "GI50", "setting": "CCRF-CEM [9]; read-out: GI50", "result": 0.404, "unit": "µM"}, {"measurement": "LC50", "setting": "CCRF-CEM [9]; read-out: LC50", "result": "> 100", "unit": "µM"}, {"measurement": "TGI", "setting": "CCRF-CEM [9]; read-out: TGI", "result": "> 100", "unit": "µM"}, {"measurement": "GI50", "setting": "CCRF-CEM [9]; read-out: pGI50 (converted)", "result": 0.407, "unit": "µM"}, {"measurement": "LC50", "setting": "CCRF-CEM [9]; read-out: pLC50 (converted)", "result": "> 100", "unit": "µM"}, {"measurement": "TGI", "setting": "CCRF-CEM [9]; read-out: pTGI", "result": "> 100", "unit": "µM"}, {"measurement": "EC", "setting": "Paracentrotus lividus", "result": 0.1, "unit": "µM"}, {"measurement": "GI50", "setting": "HOP-62 [10]; read-out: GI50", "result": 0.259, "unit": "µM"}, {"measurement": "LC50", "setting": "HOP-62 [10]; read-out: LC50", "result": "> 100", "unit": "µM"}, {"measurement": "TGI", "setting": "HOP-62 [10]; read-out: TGI", "result": "> 100", "unit": "µM"}, {"measurement": "GI50", "setting": "HOP-62 [10]; read-out: pGI50 (converted)", "result": 0.257, "unit": "µM"}, {"measurement": "LC50", "setting": "HOP-62 [10]; read-out: pLC50 (converted)", "result": "> 100", "unit": "µM"}, {"measurement": "TGI", "setting": "HOP-62 [10]; read-out: pTGI", "result": "> 100", "unit": "µM"}, {"measurement": "growth at 0.01 µM", "setting": "HOP-62 [11]", "result": 85, "unit": "%"}]}]}
